Source: ChEMBL document CHEMBL4177526, “Discovery and structure activity relationship of the first potent cryptosporidium FIKK kinase inhibitor” (Bioorg Med Chem, 2017)

Assays:
[1] = target: Tyrosine-protein kinase ABL1 (Homo sapiens) (UniProt P00519); assay: Inhibition of human ABL (118 to 535 residues) assessed as residual activity at 500 nM in presence of 33P-ATP by filter binding assay relative to control
[2] = target: Tyrosine-protein kinase Yes (Homo sapiens) (UniProt P07947); assay: Inhibition of human YES1 (1 to 543 residues) at 500 nM by filter binding assay relative to control
[3] = target: Serine/threonine-protein kinase SIK3 (Homo sapiens) (UniProt Q9Y2K2); assay: Inhibition of human SIK3 (2 to 1369 residues) assessed as residual activity at 500 nM in presence of 33P-ATP by filter binding assay relative to control
Serine/threonine-protein kinase SIK3 (Homo sapiens), sequence (Q9Y2K2 whole entry, looked up, the tested form may be a part): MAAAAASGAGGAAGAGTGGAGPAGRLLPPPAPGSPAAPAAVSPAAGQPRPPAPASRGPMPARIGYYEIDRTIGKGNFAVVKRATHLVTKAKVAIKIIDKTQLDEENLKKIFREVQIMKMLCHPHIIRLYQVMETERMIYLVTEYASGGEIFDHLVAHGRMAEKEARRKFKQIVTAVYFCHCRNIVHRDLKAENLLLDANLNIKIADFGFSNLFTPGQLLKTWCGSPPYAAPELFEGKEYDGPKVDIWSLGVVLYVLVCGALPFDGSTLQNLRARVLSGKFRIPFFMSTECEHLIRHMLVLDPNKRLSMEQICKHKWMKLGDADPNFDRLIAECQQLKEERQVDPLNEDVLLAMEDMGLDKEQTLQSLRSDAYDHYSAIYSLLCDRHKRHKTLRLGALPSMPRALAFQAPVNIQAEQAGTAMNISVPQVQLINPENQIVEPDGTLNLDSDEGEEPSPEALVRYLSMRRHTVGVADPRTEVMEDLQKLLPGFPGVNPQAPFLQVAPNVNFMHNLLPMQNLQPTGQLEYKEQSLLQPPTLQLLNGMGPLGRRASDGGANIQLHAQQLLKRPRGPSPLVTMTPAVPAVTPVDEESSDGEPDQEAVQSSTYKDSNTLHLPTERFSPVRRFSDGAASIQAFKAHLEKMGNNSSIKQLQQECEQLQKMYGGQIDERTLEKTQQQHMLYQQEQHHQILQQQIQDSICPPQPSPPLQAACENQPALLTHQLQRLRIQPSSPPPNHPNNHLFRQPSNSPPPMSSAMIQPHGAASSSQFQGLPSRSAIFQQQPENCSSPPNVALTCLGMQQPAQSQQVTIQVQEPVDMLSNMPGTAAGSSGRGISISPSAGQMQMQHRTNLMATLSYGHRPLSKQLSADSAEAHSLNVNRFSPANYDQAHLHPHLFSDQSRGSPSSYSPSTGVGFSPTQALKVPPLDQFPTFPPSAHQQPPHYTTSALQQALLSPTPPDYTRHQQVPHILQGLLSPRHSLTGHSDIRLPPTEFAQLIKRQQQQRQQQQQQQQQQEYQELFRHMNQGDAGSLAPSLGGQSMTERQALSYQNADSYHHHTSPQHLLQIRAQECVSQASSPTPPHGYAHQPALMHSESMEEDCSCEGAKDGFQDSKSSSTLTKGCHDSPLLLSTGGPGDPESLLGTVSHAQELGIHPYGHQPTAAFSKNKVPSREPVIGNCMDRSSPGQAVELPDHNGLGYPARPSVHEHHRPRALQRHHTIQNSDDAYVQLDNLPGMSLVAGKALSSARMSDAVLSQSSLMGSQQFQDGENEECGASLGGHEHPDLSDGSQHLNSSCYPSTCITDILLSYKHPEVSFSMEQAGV

[4] = target: Serine/threonine-protein kinase Sgk1 (Homo sapiens) (UniProt O00141); assay: Inhibition of human SGK1 (60 to 431 residues) assessed as residual activity at 500 nM in presence of 33P-ATP by filter binding assay relative to control
Serine/threonine-protein kinase Sgk1 (Homo sapiens), sequence (O00141 whole entry, the tested form may be a part): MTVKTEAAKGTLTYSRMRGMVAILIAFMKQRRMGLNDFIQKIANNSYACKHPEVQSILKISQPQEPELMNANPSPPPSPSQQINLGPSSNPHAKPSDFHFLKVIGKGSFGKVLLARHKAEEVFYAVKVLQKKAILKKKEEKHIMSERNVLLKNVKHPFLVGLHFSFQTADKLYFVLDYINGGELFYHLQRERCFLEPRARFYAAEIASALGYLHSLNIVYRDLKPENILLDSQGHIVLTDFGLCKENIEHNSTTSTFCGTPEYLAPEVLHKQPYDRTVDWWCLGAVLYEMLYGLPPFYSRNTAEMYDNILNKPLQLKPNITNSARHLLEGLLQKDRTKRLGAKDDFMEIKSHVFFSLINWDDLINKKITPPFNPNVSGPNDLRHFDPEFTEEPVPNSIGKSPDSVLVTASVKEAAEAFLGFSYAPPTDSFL

[5] = target: Serine/threonine-protein kinase WNK1 (Homo sapiens) (UniProt Q9H4A3); assay: Inhibition of human WNK1 (1 to 661 residues) assessed as residual activity at 500 nM in presence of 33P-ATP by filter binding assay relative to control
[6] = target: Serine/threonine-protein kinase Nek6 (Homo sapiens) (UniProt Q9HC98); assay: Inhibition of human NEK6 (8 to 313 residues) assessed as residual activity at 500 nM in presence of 33P-ATP by filter binding assay relative to control
[7] = target: Tau-tubulin kinase 2 (Homo sapiens) (UniProt Q6IQ55); assay: Inhibition of human TTBK2 (1 to 450 residues) assessed as residual activity at 500 nM in presence of 33P-ATP by filter binding assay relative to control
[8] = target: Ephrin type-B receptor 2 (Homo sapiens) (UniProt P29323); assay: Inhibition of human EPHB2 (560 to 987 residues) assessed as residual activity at 500 nM in presence of 33P-ATP by filter binding assay relative to control
[9] = target: CDK9/cyclin T1 (Homo sapiens) (UniProt O60563+P50750); assay: Inhibition of human CDK9 (1 to 372 residues)/cyclinT1 (1 to 726 residues) assessed as residual activity at 500 nM in presence of 33P-ATP by filter binding assay relative to control; assay type: protein-complex assay
[10] = target: Vascular endothelial growth factor receptor 2 (Homo sapiens) (UniProt P35968); assay: Inhibition of human VEGFR2 (unknown origin) at 500 nM relative to control
Vascular endothelial growth factor receptor 2 (Homo sapiens), sequence (P35968 whole entry, looked up, the tested form may be a part): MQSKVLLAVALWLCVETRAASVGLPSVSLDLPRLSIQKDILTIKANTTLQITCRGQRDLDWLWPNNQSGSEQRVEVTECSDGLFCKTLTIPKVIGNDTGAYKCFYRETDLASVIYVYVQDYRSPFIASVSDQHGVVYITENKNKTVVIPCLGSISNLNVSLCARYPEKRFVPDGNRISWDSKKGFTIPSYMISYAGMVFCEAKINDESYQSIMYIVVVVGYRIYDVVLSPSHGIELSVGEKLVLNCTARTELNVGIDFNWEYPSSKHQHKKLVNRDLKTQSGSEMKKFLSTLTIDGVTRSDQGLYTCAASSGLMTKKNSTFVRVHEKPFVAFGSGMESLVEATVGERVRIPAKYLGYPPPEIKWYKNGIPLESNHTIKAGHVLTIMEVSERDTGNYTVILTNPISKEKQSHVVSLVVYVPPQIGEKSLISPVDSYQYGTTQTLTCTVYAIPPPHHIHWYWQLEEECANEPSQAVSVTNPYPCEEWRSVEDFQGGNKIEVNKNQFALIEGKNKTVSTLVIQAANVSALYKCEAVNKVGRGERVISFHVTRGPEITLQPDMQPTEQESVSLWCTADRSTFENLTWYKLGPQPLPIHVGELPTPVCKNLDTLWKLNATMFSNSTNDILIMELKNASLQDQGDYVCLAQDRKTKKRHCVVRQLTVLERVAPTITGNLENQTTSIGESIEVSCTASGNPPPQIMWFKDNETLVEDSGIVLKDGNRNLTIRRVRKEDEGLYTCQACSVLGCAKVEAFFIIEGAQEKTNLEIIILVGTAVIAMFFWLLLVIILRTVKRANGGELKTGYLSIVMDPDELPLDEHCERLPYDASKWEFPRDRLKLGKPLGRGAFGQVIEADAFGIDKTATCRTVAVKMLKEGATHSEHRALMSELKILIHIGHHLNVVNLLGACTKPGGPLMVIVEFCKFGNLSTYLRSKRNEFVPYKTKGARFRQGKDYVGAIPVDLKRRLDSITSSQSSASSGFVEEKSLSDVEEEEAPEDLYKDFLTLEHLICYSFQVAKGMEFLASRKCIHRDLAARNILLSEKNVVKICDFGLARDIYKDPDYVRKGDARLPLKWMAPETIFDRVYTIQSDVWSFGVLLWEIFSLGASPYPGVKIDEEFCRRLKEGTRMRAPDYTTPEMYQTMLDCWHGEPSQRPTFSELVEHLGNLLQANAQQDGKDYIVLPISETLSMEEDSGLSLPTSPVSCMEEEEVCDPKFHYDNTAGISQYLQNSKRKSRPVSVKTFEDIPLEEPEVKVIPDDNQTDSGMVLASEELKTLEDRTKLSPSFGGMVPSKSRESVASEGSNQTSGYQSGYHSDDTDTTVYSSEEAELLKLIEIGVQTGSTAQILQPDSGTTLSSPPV

[11] = target: Eukaryotic translation initiation factor 2-alpha kinase 3 (Homo sapiens) (UniProt Q9NZJ5); assay: Inhibition of human EIF2AK3 (536 to 1116 residues) assessed as residual activity at 500 nM in presence of 33P-ATP by filter binding assay relative to control
Cryptosporidium parvum = assay: Antiparasitic activity against Cryptosporidium parvum Iowa oocysts infected in human HCT8 cells pretreated prior to infection measured after 48 hrs by fluorescein labeled Vicia villosa lectin/Hoechst 33258 staining based epifluorescence microscopic analysis; assay type: functional, organism-based; settings: Cryptosporidium parvum, Iowa, HCT-8; read-out: EC50
In short: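 HCT-8 cells grown in RPMI-1640 with 10% heat-inactivated FBS and penicillin. Three-fold compound dilutions in culture medium were added to confluent cells before about 5500 excysted C. parvum Iowa oocysts per well. After 48 h, cells were fixed with 4% paraformaldehyde and permeabilized. Vacuoles were stained with fluorescein-Vicia villosa lectin (1.33 µg/mL, 1 h, 37 °C) and nuclei with Hoechst 33258, then imaged by epifluorescence microscopy.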

[12] = target: Rho-associated protein kinase 2 (Homo sapiens) (UniProt O75116); assay: Inhibition of human ROCK2 (2 to 543 residues) assessed as residual activity at 500 nM in presence of 33P-ATP by filter binding assay relative to control
[13] = target: Calcium/calmodulin-dependent protein kinase kinase 2 (Homo sapiens) (UniProt Q96RR4); assay: Inhibition of human CAMKKbeta (1 to 541 residues) assessed as residual activity at 500 nM in presence of 33P-ATP by filter binding assay relative to control
[14] = target: Proto-oncogene tyrosine-protein kinase Src (Homo sapiens) (UniProt P12931); assay: Inhibition of human SRC (1 to 536 residues) assessed as residual activity at 500 nM in presence of 33P-ATP by filter binding assay relative to control
[15] = target: Ribosomal protein S6 kinase alpha-5 (Homo sapiens) (UniProt O75582); assay: Inhibition of human MSK1 (2 to 802 residues) assessed as residual activity at 500 nM in presence of 33P-ATP by filter binding assay relative to control
Ribosomal protein S6 kinase alpha-5 (Homo sapiens), sequence (O75582 whole entry, looked up, the tested form may be a part): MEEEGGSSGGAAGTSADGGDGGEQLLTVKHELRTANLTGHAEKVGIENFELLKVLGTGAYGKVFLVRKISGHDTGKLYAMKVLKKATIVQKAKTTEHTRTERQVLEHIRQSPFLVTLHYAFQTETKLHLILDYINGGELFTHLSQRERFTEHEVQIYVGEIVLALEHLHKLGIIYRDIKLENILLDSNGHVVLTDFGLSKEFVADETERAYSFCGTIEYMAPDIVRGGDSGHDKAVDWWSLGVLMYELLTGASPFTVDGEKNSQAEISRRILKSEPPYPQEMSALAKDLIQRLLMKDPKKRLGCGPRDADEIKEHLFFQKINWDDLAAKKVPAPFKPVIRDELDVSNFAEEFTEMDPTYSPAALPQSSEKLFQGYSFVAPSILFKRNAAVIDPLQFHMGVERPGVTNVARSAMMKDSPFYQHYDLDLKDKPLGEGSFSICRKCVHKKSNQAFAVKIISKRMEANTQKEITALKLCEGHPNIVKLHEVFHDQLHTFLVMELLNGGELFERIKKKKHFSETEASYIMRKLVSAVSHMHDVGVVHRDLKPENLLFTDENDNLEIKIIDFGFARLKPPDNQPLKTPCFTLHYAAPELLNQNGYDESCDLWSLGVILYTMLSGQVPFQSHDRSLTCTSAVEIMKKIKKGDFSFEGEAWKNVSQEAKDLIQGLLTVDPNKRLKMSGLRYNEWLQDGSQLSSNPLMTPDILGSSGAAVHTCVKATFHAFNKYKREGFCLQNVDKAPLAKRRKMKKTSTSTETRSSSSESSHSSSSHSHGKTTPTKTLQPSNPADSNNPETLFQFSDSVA

TAK1/TAB1 (Homo sapiens) = TAK1/TAB1 (Homo sapiens) (UniProt Q15750+O43318); assay: Inhibition of human TAK1 (1 to 303 residues)/TAB1 (437 to 504 residues) at 500 nM in presence of 33P-ATP by filter binding assay relative to control; assay type: protein-complex assay
[16] = target: Ribosomal protein S6 kinase alpha-3 (Homo sapiens) (UniProt P51812); assay: Inhibition of human RSK2 assessed as residual activity at 500 nM in presence of 33P-ATP by filter binding assay relative to control
Ribosomal protein S6 kinase alpha-3 (Homo sapiens), sequence (P51812 whole entry, the tested form may be a part): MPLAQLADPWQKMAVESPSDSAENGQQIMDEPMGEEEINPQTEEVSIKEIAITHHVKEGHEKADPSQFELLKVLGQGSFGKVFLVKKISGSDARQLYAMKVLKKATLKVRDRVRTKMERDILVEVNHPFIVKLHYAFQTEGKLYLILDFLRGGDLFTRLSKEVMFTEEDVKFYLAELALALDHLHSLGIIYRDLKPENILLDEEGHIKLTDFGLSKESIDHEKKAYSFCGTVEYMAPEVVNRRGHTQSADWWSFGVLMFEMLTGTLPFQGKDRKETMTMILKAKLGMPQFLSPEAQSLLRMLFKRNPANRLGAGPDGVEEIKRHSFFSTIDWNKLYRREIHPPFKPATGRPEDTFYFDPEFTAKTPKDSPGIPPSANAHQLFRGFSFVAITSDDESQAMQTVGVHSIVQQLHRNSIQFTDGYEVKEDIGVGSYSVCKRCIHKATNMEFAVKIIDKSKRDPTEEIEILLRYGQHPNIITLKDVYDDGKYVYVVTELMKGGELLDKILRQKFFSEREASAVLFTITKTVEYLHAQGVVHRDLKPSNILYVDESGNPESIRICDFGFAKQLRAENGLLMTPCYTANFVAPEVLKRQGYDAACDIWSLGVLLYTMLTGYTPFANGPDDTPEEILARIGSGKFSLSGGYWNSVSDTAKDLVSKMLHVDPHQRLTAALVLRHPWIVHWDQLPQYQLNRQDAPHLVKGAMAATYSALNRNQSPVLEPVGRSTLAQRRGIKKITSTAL

[17] = target: Serine/threonine-protein kinase 24 (Homo sapiens) (UniProt Q9Y6E0); assay: Inhibition of human MST3 (1 to 431 residues) assessed as residual activity at 500 nM in presence of 33P-ATP by filter binding assay relative to control
[18] = target: Serine/threonine-protein kinase ULK1 (Homo sapiens) (UniProt O75385); assay: Inhibition of human ULK1 (2 to 1050 residues) assessed as residual activity at 500 nM in presence of 33P-ATP by filter binding assay relative to control
[19] = tested on: Serine/threonine-protein kinase OSR1 (Homo sapiens), O95747 [T185E]; assay: Inhibition of human OSR1 T185E mutant (1 to 342 residues) assessed as residual activity at 500 nM in presence of 33P-ATP by scintillation counting method relative to control
[20] = target: Mitogen-activated protein kinase 13 (Homo sapiens) (UniProt O15264); assay: Inhibition of human p38delta (1 to 365 residues) assessed as residual activity at 500 nM in presence of 33P-ATP by filter binding assay relative to control
Mitogen-activated protein kinase 13 (Homo sapiens), sequence (O15264 whole entry, the tested form may be a part): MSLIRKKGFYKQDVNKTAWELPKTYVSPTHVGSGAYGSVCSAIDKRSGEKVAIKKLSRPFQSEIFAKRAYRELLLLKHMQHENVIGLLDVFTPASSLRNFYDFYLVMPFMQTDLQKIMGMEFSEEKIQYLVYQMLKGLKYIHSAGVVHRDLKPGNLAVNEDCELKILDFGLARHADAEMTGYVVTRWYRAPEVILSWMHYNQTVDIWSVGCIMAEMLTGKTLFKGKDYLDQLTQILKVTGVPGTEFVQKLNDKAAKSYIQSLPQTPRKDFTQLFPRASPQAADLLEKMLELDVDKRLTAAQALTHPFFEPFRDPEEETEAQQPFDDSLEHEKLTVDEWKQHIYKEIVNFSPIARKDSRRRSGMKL

[21] = target: Serine/threonine-protein kinase TBK1 (Homo sapiens) (UniProt Q9UHD2); assay: Inhibition of human TBK1 (1 to 729 residues) assessed as residual activity at 500 nM in presence of 33P-ATP by filter binding assay relative to control
[22] = target: Mitogen-activated protein kinase 11 (Homo sapiens) (UniProt Q15759); assay: Inhibition of human p38beta (1 to 364 residues) assessed as residual activity at 500 nM in presence of 33P-ATP by filter binding assay relative to control

Activity [1]: 81%
inhibition [2]: 47%
Activity [3]: 86%
Activity [4]: 124%
Activity [5]: 107%
Activity [6]: 108%
Activity [7]: 125%
Activity [8]: 95%
Activity [9]: 106%
inhibition [10]: 59%
Activity [11]: 112%
EC50 (Cryptosporidium parvum): 2600 nM
Activity [12]: 112%
Activity [13]: 124%
Activity [14]: 105%
Activity [15]: 115%
inhibition (TAK1/TAB1 (Homo sapiens)): 60%
Activity [16]: 100%
Activity [17]: 91%
Activity [18]: 106%
Activity [19]: 119%
Activity [20]: 113%
Activity [21]: 77%
Activity [22]: 80%
SMILES: Cc1cccc(-c2nc(N)sc2-c2ccc3ncccc3n2)c1
